This is a sample that favours compounds with a hit; in the whole collection about 3% have one here.
ABHD5 PLIN5 PPI = ABHD5-PLIN5 interaction inhibitors, primary screen, cell lysate, split luciferase complementation, luminescence; inhibition, % at 4 µM; 360,000 tested, 0.78% active; AID 602281, 2012; Perilipin-5 (Homo sapiens) + 1-acylglycerol-3-phosphate O-acyltransferase ABHD5 (Homo …; Split G. princeps luciferase complementation, 4 h;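 active means inhibition above the mean inhibition across every tested compound plus 3 SD, cut at about 22% in these data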;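 further: 0% = DMSO only wells and the 100% control is not disclosed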
MC4R barr agon = MC4R agonists recruiting beta-arrestin, primary screen, cell-based, luminescence, agonist arm of biased-ligand search; U2OS MC4R beta-arrestin complementation; percent of melanotan II response, DMSO zero; 360,000 tested, 0.98% active; AID 540308, 2011; activation, % at 8.9 µM;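 active means activation above a per-plate cutoff, the mean activation of sample wells on that plate plus 3 SD, cut at about 8% in these data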
Target sequence (P32245 whole entry, looked up): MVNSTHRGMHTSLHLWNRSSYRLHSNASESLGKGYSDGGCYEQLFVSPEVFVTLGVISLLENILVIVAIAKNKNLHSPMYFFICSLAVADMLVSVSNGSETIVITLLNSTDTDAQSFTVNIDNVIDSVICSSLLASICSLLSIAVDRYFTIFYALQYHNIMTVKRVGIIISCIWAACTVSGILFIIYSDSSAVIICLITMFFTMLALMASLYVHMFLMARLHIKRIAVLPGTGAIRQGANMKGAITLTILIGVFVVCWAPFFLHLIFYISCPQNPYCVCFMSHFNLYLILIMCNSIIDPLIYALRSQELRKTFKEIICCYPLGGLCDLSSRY
Beta2AR agonist = beta2AR agonists driving receptor internalization, primary screen, cell-based, FAP fluorogen, flow cytometry; Am2.2-beta2AR cells; response, % (concentration not given with the values); 340,000 tested, 0.43% active;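 active means response above a set limit, near 3 SD of response in nonfluorescent compounds, cut at about 42% in these data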
MC4R antagonist = MC4R antagonists of cAMP signaling, primary screen, cell-based, TR-FRET, antagonist arm of biased-ligand search; 360,000 tested, 0.48% active; MC4R-expressing cells, MTII-stimulated cAMP, LANCE TR-FRET; inhibition, % at 6.5 µM;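 active means inhibition above its plate's cutoff, the mean of tested wells on that plate plus 3 SD, cut at about 29% in these data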;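 further: 0% = Melanotan II alone and 100% = Melanotan II plus saturating MCL0020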
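Assay system: human MC4R-expressing U2OS cells; reagent: Melanotan II stimulation of cells; dosing: 6.5 µM single dose; timing: compound 30 min, challenge 1 h, detection 1 h; signal: TR-FRET cAMP assay; replicates: one well per compound, no replicates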
PfGluPho inh = PfG6PD enzyme inhibitors, primary screen, biochemical, fluorescence intensity, uHTS | glucose-6-phosphate dehydrogenase-6-phosphogluconolactonase (Plasmodium falciparum 3D7) | PfGluPho enzyme, NADPH resazurin-diaphorase fluorescence | inhibition, % at 20 µM | 350,000 tested, 0.78% active | AID 504690, 2011;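 active means inhibition reaching at least a set limit at 20 µM in the primary screen, cut at about 59% in these data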;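 further: 0% = DMSO wells with substrate and 100% = DMSO wells lacking glucose-6-phosphate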
Beta2AR ag CP1 = beta2AR agonists via receptor internalization, confirmation, cell-based, FAP fluorogen, flow cytometry, single point, cherry pick 1. shares compounds with Beta2AR agonist. Am2.2-beta2AR cells, FAP surface receptor; stronger effect = lower value. percent response (surface receptor), % at 10 µM. 1,100 tested, 25% active. AID 540358, 2011;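 active means surface receptor percent response at or below 58%, roughly 3 SD from nonfluorescent compounds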
B2AR FAP counter = fluorescence artifact in beta-2AR agonist FAP counterscreen; calls only at 10 µM; shares compounds with Beta2AR agonist; Am2.2 cells, FAP fluorogen flow cytometry; stronger effect = lower value; 1,100 tested, under 10 active;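 active means percent response below a set limit in fluorescence channel 1 and below 50% in channel 8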
* = called active by the depositor; i = inactive; . = not tested or not shown.

SMILES | ABHD5 PLIN5 PPI | MC4R barr agon | Beta2AR agonist | MC4R antagonist | PfGluPho inh | Beta2AR ag CP1 | B2AR FAP counter
OC(CNCCc1ccccc1)c1ccccc1 (centres undefined) | 6 | 0 | 7 | -11 | -6 | 105 | i
COc1ccccc1Nc1nn2c(=O)c3ccc(C(=O)NCc4cccnc4)cc3nc2s1 | 5 | -2 | 55* | 0 | . | 97 | i
COc1cc(NS(=O)(=O)c2ccc(NC(=S)NC(=O)COc3ccccc3OC)cc2)nc(OC)n1 | -6 | -3 | -8 | 9 | -2 | . | .
Cc1ccc(Sc2ncccc2COC(=O)Nc2c(C)cccc2C)cc1 | -4 | 1 | 63* | -1 | 12 | 118 | i
CCOc1cc(-c2nc3ccccn3c2NCC2CCCO2)ccc1O (centres undefined) | 2 | -1 | 20 | 4 | 20 | 30* | i
NC(=O)CC(NC(=O)c1cccc(Br)c1)c1ccc(N2CCN(c3ccccn3)CC2)c([N+](=O)[O-])c1 (centres undefined) | -9 | -1 | 97* | 6 | -5 | 14* | i
COc1cc(NC(C)CCCNC(C)C)c2ncccc2c1OC (centres undefined) | -12 | -1 | 1 | 4 | 37 | . | .
CC(C)(Oc1ccc(Cl)cc1)C(=O)N(Cc1ccccc1)c1ccccn1 | 2 | 0 | 16 | 5 | 0 | . | .
CCOc1ccc(NC(=O)COC(=O)c2ncc(Cl)c(Cl)c2Cl)cc1 | -3 | 2 | -5 | 3 | 1 | . | .
COc1ccc(C2/C=C\CN(C(=O)c3ccc(C)cc3)CC(=O)N2Cc2ccc(F)cc2)cc1 (centres undefined) | -1 | -2 | 9 | 4 | -12 | 102 | i
CC1Cc2ccccc2N1C(=O)COC(=O)c1ccc(N(C)C)cc1 (centres undefined) | 7 | -1 | 7 | -1 | 16 | . | .
Cc1onc(-c2c(Cl)cccc2Cl)c1C(=O)ONC(=O)c1ccccc1 | 1 | -2 | 15 | 1 | -8 | . | .
O=C(NCCc1ccncc1)c1ccc2nc(Cc3cccc(Cl)c3)oc2c1 | 4 | -2 | 2 | 1 | 14 | . | .
O=C(CCN1C(=O)c2ccccc2C1=O)Oc1ccc2ccccc2c1 | -2 | 0 | 1 | 0 | -5 | . | .
Fc1ccc(Nc2nc(NCc3ccco3)c3ccccc3n2)cc1 | 9 | 2 | 33 | -7 | 24 | 60 | i
O=C1NC[C@H](CCCCN2CCN(CCc3ccc(O)cc3)C(=O)C2=O)N(CCC2CCCCC2)C1=O | 5 | . | . | . | . | . | .
Cc1ccc(S(=O)(=O)NN=C(c2ccccc2)c2cccs2)cc1 | -5 | -1 | . | -2 | -2 | . | .
CCS(=O)(=O)N1CCN(c2ccc(Cl)cc2[N+](=O)[O-])CC1 | 1 | -2 | -7 | 1 | -4 | . | .
O=C(Nc1ccc(F)cc1)c1cnc(-c2ccccc2)nc1-c1ccccc1 | 2 | 8 | -9 | 12 | -11 | . | .
Cc1ccc(Sc2cc(NCCCO)c([N+](=O)[O-])c3nonc23)cc1 | 3 | -1 | 19 | 9 | 11 | . | .
Cc1ccc(S(=O)(=O)N2CCC(C(=O)Nc3nnc(-c4ccc(F)cc4)s3)CC2)cc1 | -6 | -2 | 65* | 4 | -3 | 102 | i
O=C(CSCc1ccc(Cl)cc1Cl)Nc1nccs1 | 1 | 0 | 54* | 11 | 23 | 94 | i
NC(=O)NN=C1CCC(OCc2ccccc2)CC1CC(=O)O (centres undefined) | 12 | . | . | . | . | . | .

Source: PubChem BioAssay
